Measured values as given in ChEMBL document CHEMBL1649552 (2009).
Values after ≈ are worked out from the molar mass of the structure shown.

Key:
Format in all cases: functional
Escherichia coli [1] = experiment: Antibacterial activity against acrAB-deficient Escherichia coli AG100a
Klebsiella pneumoniae = experiment: Antibacterial activity against Klebsiella pneumoniae by CLSI M100-S17 method
Escherichia coli [2] = experiment: Antibacterial activity against Escherichia coli AG100
Moraxella catarrhalis = experiment: Antibacterial activity against Moraxella catarrhalis by CLSI M100-S17 method
Escherichia coli [3] = experiment: Antibacterial activity against Escherichia coli by CLSI M100-S17 method
Streptococcus pneumoniae = experiment: Antibacterial activity against Streptococcus pneumoniae by CLSI M100-S17 method
[4] = system: Staphylococcus epidermidis; experiment: Antibacterial activity against methicillin-resistant Staphylococcus epidermidis by CLSI M100-S17 method
Enterococcus faecium = experiment: Antibacterial activity against Enterococcus faecium by CLSI M100-S17 method
Streptococcus agalactiae = experiment: Antibacterial activity against Streptococcus agalactiae by CLSI M100-S17 method
Staphylococcus aureus [5] = experiment: Antibacterial activity against methicillin-resistant Staphylococcus aureus by CLSI M100-S17 method
Staphylococcus aureus [6] = experiment: Antibacterial activity against methicillin-susceptible Staphylococcus aureus by CLSI M100-S17 method
Enterococcus faecalis = experiment: Antibacterial activity against Enterococcus faecalis by CLSI M100-S17 method
Staphylococcus aureus [7] = experiment: Antibacterial activity against Staphylococcus aureus ATCC 29213 by CLSI M100-S17 method; settings: ATCC29213
Summary of the method: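 Reference strain S. aureus ATCC 29213 was tested by CLSI broth microdilution in frozen in-house panels. Compound was dissolved and diluted in DMSO over doubling dilutions of 0.008 to 4 μg/ml.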

Acinetobacter baumannii = experiment: Antibacterial activity against Acinetobacter baumannii by CLSI M100-S17 method
Proteus mirabilis = experiment: Antibacterial activity against Proteus mirabilis by CLSI M100-S17 method
Enterobacter cloacae = experiment: Antibacterial activity against Enterobacter cloacae by CLSI M100-S17 method
Klebsiella oxytoca = experiment: Antibacterial activity against Klebsiella oxytoca by CLSI M100-S17 method
[8] = system: Staphylococcus epidermidis; experiment: Antibacterial activity against methicillin-susceptible Staphylococcus epidermidis by CLSI M100-S17 method
Serratia marcescens = experiment: Antibacterial activity against Serratia marcescens by CLSI M100-S17 method
[9] = system: Stenotrophomonas maltophilia; experiment: Antibacterial activity against Stenotrophomonas maltophilia by CLSI M100-S17 method
Pseudomonas aeruginosa = experiment: Antibacterial activity against Pseudomonas aeruginosa by CLSI M100-S17 method
Streptococcus pyogenes = experiment: Antibacterial activity against Streptococcus pyogenes by CLSI M100-S17 method

Molecule `Cc1c(CN(C)C(=O)/C=C/c2cnc3c(c2)CCC(=O)N3)oc2ccccc12` [AFN-1252] has an MIC (Escherichia coli [1]) of 0.016 µg/mL (≈ 0.0426 µM), an MIC50 (Klebsiella pneumoniae) of over 4 µg/mL and an MIC90 (Klebsiella pneumoniae) of over 4 µg/mL. It also gave an MIC (Escherichia coli [2]) of over 32 µg/mL, an MIC50 (Moraxella catarrhalis) of over 4 µg/mL and an MIC90 (Moraxella catarrhalis) of over 4 µg/mL. It also gave an MIC50 (Escherichia coli [3]) of 4 µg/mL (≈ 10.7 µM), an MIC90 (Escherichia coli [3]) of over 4 µg/mL and an MIC50 (Streptococcus pneumoniae) of over 4 µg/mL. It also gave an MIC90 (Streptococcus pneumoniae) of over 4 µg/mL, an MIC [4] of 0.008 µg/mL (≈ 0.0213 µM) and an MIC90 [4] of at most 0.008 µg/mL. It also gave an MIC50 (Enterococcus faecium) of over 4 µg/mL, an MIC90 (Enterococcus faecium) of over 4 µg/mL and an MIC (Streptococcus agalactiae) of over 4 µg/mL. It also gave an MIC50 (Streptococcus agalactiae) of over 4 µg/mL, an MIC90 (Streptococcus agalactiae) of over 4 µg/mL and an MIC (Staphylococcus aureus [5]) of 0.008 µg/mL (≈ 0.0213 µM). The MIC50 (Staphylococcus aureus [6]) was at most 0.008 µg/mL, the MIC90 (Staphylococcus aureus [6]) was at most 0.008 µg/mL and the MIC (Enterococcus faecalis) was over 4 µg/mL. The MIC50 (Enterococcus faecalis) was over 4 µg/mL, the MIC90 (Enterococcus faecalis) was over 4 µg/mL and the MIC (Staphylococcus aureus [7]) was 0.015 µg/mL (≈ 0.04 µM). It also gave an MIC (Acinetobacter baumannii) of over 4 µg/mL, an MIC50 (Acinetobacter baumannii) of over 4 µg/mL and an MIC90 (Acinetobacter baumannii) of over 4 µg/mL. For the same molecule, the MIC50 (Proteus mirabilis) was 4 µg/mL (≈ 10.7 µM), the MIC90 (Proteus mirabilis) was over 4 µg/mL and the MIC50 (Enterobacter cloacae) was over 4 µg/mL. The MIC90 (Enterobacter cloacae) was over 4 µg/mL, the MIC50 (Klebsiella oxytoca) was over 4 µg/mL and the MIC90 (Klebsiella oxytoca) was over 4 µg/mL. It also gave an MIC50 [8] of at most 0.008 µg/mL, an MIC90 [8] of 0.03 µg/mL (≈ 0.0799 µM) and an MIC50 (Serratia marcescens) of 4 µg/mL (≈ 10.7 µM). The MIC90 (Serratia marcescens) was over 4 µg/mL, the MIC [9] was over 4 µg/mL and the MIC50 [9] was over 4 µg/mL. The MIC90 [9] was over 4 µg/mL, the MIC (Pseudomonas aeruginosa) was over 4 µg/mL and the MIC50 (Pseudomonas aeruginosa) was over 4 µg/mL. The MIC90 (Pseudomonas aeruginosa) was over 4 µg/mL, the MIC50 (Streptococcus pyogenes) was over 4 µg/mL and the MIC90 (Streptococcus pyogenes) was over 4 µg/mL. The MIC (Streptococcus pyogenes; read-out: MIC) was over 4 µg/mL.
